Data reported in PMC4109633 (Drug Design, Development and Therapy, 2014).
Marks after values point to notes of the source that are not given here.

Tests used:
[1] = tested on: G-quadruplex DNA; conditions: cited from earlier work
[2] = tested on: Salmonella typhimurium TA1535; test: Ames Salmonella/microsomal mutagenicity assay; assay type: cell-based; conditions: presence of S9 mix, spontaneous 67.0±6.1
[3] = tested on: Salmonella typhimurium TA1535; test: Antimutagenicity assay against sodium azide; assay type: cell-based; conditions: for NaN3 mutagenicity (revertant colonies/plate; mean ± SEM): NaN3 2 μg/plate, spontaneous 29.3±5.3; for Mutant frequency (sodium azide): mutant colonies/viable colonies
Procedure, shortened: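 TA1535 was exposed to test compound at 10 or 20 µM with NaN₃ (2 µg/plate) in two schemes. In pre-exposure, compound and bacteria were shaken 30 min at 37°C before mutagen was added. In co-exposure, bacteria, mutagen and compound were incubated together 30 min at 37°C. Cells were then plated on minimal glucose agar, and revertants counted at 48 h, in triplicate. Mutant frequency = mutant colonies/viable colonies.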

[4] = tested on: Salmonella typhimurium TA1535; test: Antimutagenicity assay against benzo[a]pyrene with S9 mix; assay type: cell-based; conditions: for B[a]P mutagenicity (revertant colonies/plate; mean ± SEM): B[a]P 20 μM + S9 mix, spontaneous 105.0±13.1; for Mutant frequency (benzo[a]pyrene): mutant colonies/viable colonies; for Antimutagenic potential against B[a]P: low concentration investigated
[5] = tested on: Salmonella typhimurium TA1535; test: Cytotoxicity in liquid medium; assay type: cell-based; conditions: mean ± SEM
Procedure, shortened: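 TA1535 was grown in broth microdilution with test compound at 25, 50 or 100 µM. Viability was expressed as % of untreated control (mean ± SEM), triplicate.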

| Compound | Fluoroarylbichalcophene mutagenicity (revertant colonies/plate; mean ± SEM) ([2]; 10 μM) | Fluoroarylbichalcophene mutagenicity (revertant colonies/plate; mean ± SEM) ([2]; 20 μM) | NaN3 mutagenicity (revertant colonies/plate; mean ± SEM) ([3]; co-exposure, 10 μM) | Mutant frequency (sodium azide) ([3]; co-exposure, 10 μM) | NaN3 mutagenicity (revertant colonies/plate; mean ± SEM) ([3]; co-exposure, 20 μM) | Mutant frequency (sodium azide) ([3]; co-exposure, 20 μM) | NaN3 mutagenicity (revertant colonies/plate; mean ± SEM) ([3]; pre-exposure, 10 μM) | Mutant frequency (sodium azide) ([3]; pre-exposure, 10 μM) | NaN3 mutagenicity (revertant colonies/plate; mean ± SEM) ([3]; pre-exposure, 20 μM) | Mutant frequency (sodium azide) ([3]; pre-exposure, 20 μM) | B[a]P mutagenicity (revertant colonies/plate; mean ± SEM) ([4]; co-exposure, 10 μM) | B[a]P mutagenicity (revertant colonies/plate; mean ± SEM) ([4]; co-exposure, 20 μM) | B[a]P mutagenicity (revertant colonies/plate; mean ± SEM) ([4]; pre-exposure, 10 μM) | Mutant frequency (benzo[a]pyrene) ([4]; pre-exposure, 10 μM) | B[a]P mutagenicity (revertant colonies/plate; mean ± SEM) ([4]; pre-exposure, 20 μM) | Mutant frequency (benzo[a]pyrene) ([4]; pre-exposure, 20 μM) | Viability at fluoroarylbichalcophene concentrations (% of control) ([5]; 25 μM) | Viability at fluoroarylbichalcophene concentrations (% of control) ([5]; 50 μM) | Viability at fluoroarylbichalcophene concentrations (% of control) ([5]; 100 μM) | Mutant frequency (benzo[a]pyrene) ([4]; co-exposure, 10 μM) | further results |
| --- | --- | --- | --- | --- | --- | --- | --- | --- | --- | --- | --- | --- | --- | --- | --- | --- | --- | --- | --- | --- | --- |
| N=C(N)c1ccc(-c2ccc(-c3ccc(C(=N)N)o3)o2)cc1 [Compound I, 5′-(4-amidinophenyl)-2,2′-bifuran-5-carboxamidine] | – | – | – | – | – | – | – | – | – | – | – | – | – | – | – | – | – | – | – | – | Recognition of G-quadruplex DNA [1]: recognize G-quadruplex DNA |
| Cl.N=C(N)c1ccc(-c2ccc(-c3cccs3)o2)c(F)c1 [Compound 5c, 3-Fluoro-4-(5-(thiophen-2-yl)furan-2-yl)benzamidine hydrochloride salt] | 70.0±5.9 revertant colonies/plate | 66.0±3.5 revertant colonies/plate | 25.7±1.8 revertant colonies/plate | 0.48 | 24.0±3.0 revertant colonies/plate | 0.47 | 102.0±7.2 revertant colonies/plate | 1.91 | 33.3±8.7 revertant colonies/plate | 0.65 | 110.7±10.5 revertant colonies/plate | 111.0±10.2 revertant colonies/plate | 148.7±9.8 revertant colonies/plate | 2.23 | 124.0±5.3 revertant colonies/plate | 2.02 | 71.3±6.4 % of control | 58.7±4.2 ^a % of control | 28.7±3.0 ^a % of control | – | Antimutagenic potential against NaN3 ([3]; pre-exposure, only at 20 μM): strong (40% or more reduction means strong antimutagenic activity) |
| N#Cc1ccc(-c2ccc(-c3ccco3)o2)cc1F [Compound 4b, 4-(2,2′-Bifuran-5-yl)-2-fluorobenzonitrile] | 64.3±4.0 revertant colonies/plate | 71.3±4.0 revertant colonies/plate | 35.3±2.8 revertant colonies/plate | 0.65 | 32.7±5.5 revertant colonies/plate | 0.64 | 69.7±8.0 revertant colonies/plate | 1.28 | 48.3±5.0 revertant colonies/plate | 0.95 | 193.0±15.7 revertant colonies/plate | 154.7±16.5 revertant colonies/plate | 239.3±10.5 revertant colonies/plate | 3.72 | 238.0±7.6 revertant colonies/plate | 3.70 | 88.3±7.4 % of control | 64.7±6.6 ^a % of control | 29.0±3.1 ^a % of control | 3.00 | Mutant frequency (benzo[a]pyrene) ([4]; co-exposure, 20 μM): 2.41 |
| N#Cc1ccc(-c2ccc(-c3cccs3)s2)cc1F [Compound 4e, 4-(2,2′-Bithiophen-5-yl)-2-fluorobenzonitrile] | 65.3±6.2 revertant colonies/plate | 66.7±6.7 revertant colonies/plate | 36.7±4.7 revertant colonies/plate | 0.66 | 25.0±5.6 revertant colonies/plate | 0.48 | 24.7±3.5 revertant colonies/plate | 0.44 | 21.7±2.1 revertant colonies/plate | 0.42 | 282.3±16.6 revertant colonies/plate | 285.0±18.1 revertant colonies/plate | 241.3±11.0 revertant colonies/plate | 3.66 | 201.0±10.5 revertant colonies/plate | 3.09 | 104.0±9.9 % of control | 64.7±8.1 ^a % of control | 22.3±2.2 ^a % of control | 4.28 | Mutant frequency (benzo[a]pyrene) ([4]; co-exposure, 20 μM): 4.38; Antimutagenic potential against B[a]P ([4]; co-exposure): no significant activity |
| N#Cc1ccc(-c2ccc(-c3cccs3)o2)c(F)c1 [Compound 4c, 3-Fluoro-4-(5-(thiophen-2-yl)furan-2-yl)benzonitrile] | 65.3±5.4 revertant colonies/plate | 68.7±5.5 revertant colonies/plate | 44.7±6.0 revertant colonies/plate | 0.81 | 40.0±5.0 revertant colonies/plate | 0.78 | 51.0±6.6 revertant colonies/plate | 0.93 | 53.7±9.3 revertant colonies/plate | – | 279.3±19.5 revertant colonies/plate | 269.3±9.0 revertant colonies/plate | 177.0±11.3 revertant colonies/plate | 2.81 | 153.7±7.0 revertant colonies/plate | 2.52 | 104.7±11.6 % of control | 61.0±7.0 ^a % of control | 2.7±0.4 ^a % of control | 4.43 | Mutant frequency (benzo[a]pyrene) ([4]; co-exposure, 20 μM): 4.41; Antimutagenic potential against B[a]P ([4]; co-exposure): no significant activity |
